Assay results reported in ChEMBL document CHEMBL1150316, “Arylethynyltriazole acyclonucleosides inhibit hepatitis C virus replication” (Bioorg Med Chem Lett, 2008).
Converted amounts (≈) assume the structure as drawn.

Key:
Hepatitis C virus [1] = experiment: Antiviral activity against Hepatitis C virus infected human Huh-5-2 cells assessed as inhibition of luciferase activity after 4 days by RNA replicon assay; assay type: functional, organism-based, Hepacivirus hominis; conditions: Huh-5-2, 96 h
In short: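 Huh-5-2 subgenomic HCV replicon cells seeded 5000/well in complete DMEM with 250 µg/mL G418, 24 h at 37 °C (5% CO2). Threefold serial compound dilutions then added in DMEM without G418, 4 days at 37 °C. Replication read as luciferase activity (Steady-Glo). EC50 = concentration giving 50% inhibition of luciferase signal.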

[2] = Cytotoxicity against human Huh-5-2 cells; assay type: cell-based
In short: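 Exponentially growing Huh-5-2 cells treated with compound. CC50 taken as the concentration that inhibits cell proliferation by 50%.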

Hepatitis C virus [3] = experiment: Antiviral activity against Hepatitis C virus infected human Huh-9-13 cells assessed as reduction of HCV RNA level after 4 days by RT-PCR; assay type: functional, organism-based, Hepacivirus hominis; conditions: 96 h
In short: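 Huh-9-13 replicon cells seeded 5000/well in complete DMEM with 1,000 µg/mL G418, 24 h at 37 °C. Threefold serial compound dilutions added in DMEM without G418, 4 days at 37 °C. Monolayers PBS-washed, lysed in RLT buffer, replicon RNA measured by quantitative real-time PCR. EC50 = 50% reduction in HCV RNA versus untreated control.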

PaCa = experiment: Cytotoxicity against human MIA PaCa cells upto 200 uM by MTT assay; assay type: functional, cell-based
In short: (§1)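 MiaPaCa, Capan-2 and PC-3 cells tested by MTT assay at concentrations up to 200 µM.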

Capan-2 = experiment: Cytotoxicity against human Capan2 cells upto 200 uM by MTT assay; assay type: functional, cell-based; in short: as §1
PC-3 = experiment: Cytotoxicity against human PC3 cells upto 200 uM by MTT assay; assay type: functional, cell-based; in short: as §1
Huh-5-2 = experiment: Cytotoxicity against human Huh-5-2 cells at 50 ug/ml; assay type: cell-based

SMILES | EC50 (Hepatitis C virus [1]) | CC50 [2] | EC50 (Hepatitis C virus [3]) | Activity (PaCa) | Activity (Capan-2) | Activity (PC-3) | Activity (Huh-5-2)
NC(=O)c1nc(C#CC2(O)CCCCC2)n(COCCO)n1 | > 50 µg/mL | > 50 µg/mL | – | – | – | – | –
CCCCCc1ccc(C#Cc2nc(C(N)=O)nn2COCCO)cc1 | 22 µg/mL (≈ 61.7 µM) | 25 µg/mL (≈ 70.1 µM) | – | – | – | – | –
NC(=O)c1nc(C#CC2=CCCCC2)n(COCCO)n1 | > 50 µg/mL | > 50 µg/mL | – | – | – | – | –
NC(=O)c1nc(C#CC2(O)CCCC2)n(COCCO)n1 | > 50 µg/mL | > 50 µg/mL | – | – | – | – | –
NC(=O)c1nc(C#Cc2ccc(C(F)(F)F)cc2)n(COCCO)n1 | 5 µg/mL (≈ 14.1 µM) | 20 µg/mL (≈ 56.5 µM) | – | – | – | – | –
NC(=O)c1nc(C#Cc2ccccc2)n(COCCO)n1 | 18 µg/mL (≈ 62.9 µM) | > 50 µg/mL | > 50 µg/mL | Not toxic | Not toxic | Not toxic | –
COc1ccc(C#Cc2nc(C(N)=O)nn2COCCO)cc1 | > 50 µg/mL | > 50 µg/mL | – | – | – | – | –
NC(=O)c1nc(C#Cc2cccc(F)c2)n(COCCO)n1 | 10 µg/mL (≈ 32.9 µM) | 29 µg/mL (≈ 95.3 µM) | – | – | – | – | –
NC(=O)c1nc(C#Cc2ccccc2F)n(COCCO)n1 | 20 µg/mL (≈ 65.7 µM) | > 50 µg/mL | – | – | – | – | < 80%
NC(=O)c1nc(C#CCCCCl)n(COCCO)n1 | > 50 µg/mL | > 50 µg/mL | – | – | – | – | –
NC(=O)c1ncn([C@@H]2O[C@H](CO)[C@@H](O)[C@H]2O)n1 [RIBAVIRIN] | 7 µg/mL (≈ 28.7 µM) | 21 µg/mL (≈ 86 µM) | – | – | – | – | –
NC(=O)c1nc(C#Cc2ccc(F)cc2)n(COCCO)n1 | 22 µg/mL (≈ 72.3 µM) | > 50 µg/mL | – | Not toxic | Not toxic | Not toxic | –
Cc1ccc(C#Cc2nc(C(N)=O)nn2COCCO)cc1 | 16 µg/mL (≈ 53.3 µM) | > 50 µg/mL | – | – | – | – | < 80%
